Compounds with a hit are over-represented: about 2.5% of the library has one in this group of screens.
SENP7 block: SENP7 protease inhibition; recombinant SENP7, Z-RLRGG-aminoluciferin luminescence, 40 min; inhibition, % at 5 µM; Q9BQF6; hit rate 1.5% among 330,000; AID 434973;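 active = inhibition above about 50% at the single test dose, limit read from the data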;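 note: plate controls were DMSO with enzyme for no effect and no enzyme buffer wells for full effect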
SENP1 inh: blocks the human SENP1 SUMO protease catalytic domain. Q9P0U3. recombinant SENP1 catalytic domain, CyPet-SUMO1-YPet FRET cleavage. inhibition, % at 10 µM. hit rate 0.21% among 360,000. AID 624204;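 active = inhibition at least 30% at 10 µM, raw YFP signal under a set limit, fluorescence ratio 0.5 to 1.5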;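 note: 0% = enzyme with DMSO and 100% = no enzyme wells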
Target sequence (Q9P0U3 419-644 limits assumed): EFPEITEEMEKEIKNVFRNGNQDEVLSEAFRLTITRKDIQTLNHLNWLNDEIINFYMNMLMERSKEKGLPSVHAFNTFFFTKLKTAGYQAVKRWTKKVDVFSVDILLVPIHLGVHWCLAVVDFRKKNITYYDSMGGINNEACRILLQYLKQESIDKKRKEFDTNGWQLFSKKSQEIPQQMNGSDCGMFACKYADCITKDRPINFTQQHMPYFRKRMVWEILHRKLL
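material = recombinant human SENP1 catalytic domain, His6-tagged | quantity = 20 pM enzyme | reagent = 25 nM SUMO1 FRET substrate | compound dosing = 10 µM single point, 0.5% DMSO | timing = 50 min enzyme reaction, room temperature, light-protected | detection = FRET, CFP and YFP emission | control set = no-enzyme low, enzyme-DMSO high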
SENP6 block: SENP6 protease inhibition. inhibition, % at 10 µM. Recombinant SENP6 catalytic domain, aminoluciferin luminescence. hit rate 1.8% among 330,000. Q9GZR1;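 active = inhibition above about 50% at the single tested dose, limit read from the data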;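 note: plate controls were DMSO wells with enzyme for no effect and DMSO wells lacking enzyme for full effect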
SENP8 block-1: SENP8 protease inhibition; hit rate 1.2% among 330,000; purified SENP8, Z-RLRGG-aminoluciferin cleavage, luminescence; AID 2540; inhibition, % at 10 µM; Q96LD8; in the data active = inhibition above about 50%
Target sequence (Q96LD8 whole entry, looked up): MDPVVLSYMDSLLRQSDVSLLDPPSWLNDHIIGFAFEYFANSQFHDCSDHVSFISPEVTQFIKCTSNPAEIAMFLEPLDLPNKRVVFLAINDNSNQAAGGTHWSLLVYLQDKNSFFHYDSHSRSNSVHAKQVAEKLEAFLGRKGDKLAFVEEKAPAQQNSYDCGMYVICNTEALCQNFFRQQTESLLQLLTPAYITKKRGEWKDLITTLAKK
SENP8 block-2: blocks human SENP8 cleavage of Nedd8 substrate; recombinant SENP8, Nedd8 substrate fluorescence; AID 602440; Q96LD8; hit rate 0.64% among 360,000; inhibition, % at 20 µM; in the data active = inhibition mostly above about 40%, no sharp cut-off; inactive = mostly below about 27%
SENP8 conf: confirmation of human SENP8 protease inhibitors | shares compounds with SENP8 block-2 | inhibition, % at 25 µM | purified SENP8, Nedd8-AMC/pro-Nedd8 cleavage fluorescence, 30 min | AID 624319 | hit rate 15% among 1,400; in the data active = inhibition mostly above about 39%, no sharp cut-off; inactive = mostly below about 34%
The depositor's hits bear a star; / = no result given; ! = a repeat was not active.

SMILES	SENP7 block	SENP1 inh	SENP6 block	SENP8 block-1	SENP8 block-2	SENP8 conf
CCN1CCN(c2ccc(NC(=O)c3ccc([N+](=O)[O-])o3)cc2Cl)CC1	/	-1	/	/	52*	20
O=C(NCCNC(=O)c1ccco1)c1ccc(F)cc1	3	1	3	3	2	/
NC(=O)c1ccc(N=Cc2ccc([N+](=O)[O-])s2)cc1	/	-1	/	/	60*	95*
Cc1cccc(OCCC(=O)Nc2c(C)n(C)n(-c3ccccc3)c2=O)c1	1	3	-11	-6	42*	6
CNC(=O)N(c1ccccc1)c1ccccc1	-7	0	-18	-15	43*	12
Oc1ccc(N2CCN(Cc3ccc(OCCCN4CCCCC4)cc3)CC2)cc1	-9	-6	9	-3	40*	13
O=C(Oc1ccccc1[N+](=O)[O-])c1cccnc1	0	1	-1	-2	46*	12
CC1CCN(c2ccc(C(=O)NCc3ccco3)cc2[N+](=O)[O-])CC1	6	6	-5	-4	42*	28
CCCc1ccc(C(=O)NNc2ccc(F)cc2)cc1	10	1	-10	-14	47*	8
CC(=O)Nc1ccccc1NC(=O)C/C(C)=N/NC(=O)c1ccc([N+](=O)[O-])c(Cl)c1	-4	0	-4	-9	40*	8
N#Cc1ncc(C(F)(F)F)cc1Sc1ccc(N)cc1	5	3	-11	4	45*	24
CC1CCCCC1NC(=O)COC(=O)COc1ccccc1Cl (stereo not given)	4	4	-8	1	5	/
O=c1nc(N/N=C/c2c[nH]c3ccccc23)cn[nH]1	28	-2	39	6	31	/
CCCC(=O)N1CCN(c2ccc(NC(=O)c3ccc([N+](=O)[O-])o3)cc2)CC1	/	0	/	/	54*	46
O=C(Nc1ccccn1)c1ccc(C(=O)c2ccccc2)cc1	45	1	50	19	9	/
O=C(Nc1ccccn1)C1CCN(C(=O)c2ccc(Cl)cc2)CC1	/	1	/	/	31	/
O=C(Nc1ccc(F)cc1)c1ccccc1F	2	-1	20	1	12	/
O=C(Nc1ccccc1N1CCCC1)c1ccc([N+](=O)[O-])o1	14	0	22	-3	40*	54*
CC1OC(CCc2cccc(Cl)c2)Cc2[nH][nH]c(=O)c21 (stereo not given)	/	4	/	/	15	/
O=C1c2c(O)cc(O)cc2O[C@H](c2ccc(O)cc2)[C@H]1O	1	1	-13	-16	62*	21
O=S(=O)(NCc1cccnc1)c1ccc2ccccc2c1	-4	0	-21	-1	14	/
c1ccc(-c2nc3ccccc3o2)nc1	-3	1	13	-8	-7	/
COCCN(C(=O)CSc1nnc(-c2cccc(F)c2)n1N)c1c(N)n(Cc2ccccc2)c(=O)[nH]c1=O	5	-3	-16	-11	3	/
CNc1cc([N+](=O)[O-])ccc1N/C=C/C(=O)c1cccs1	-11	17	9	-10	42*	19
O=C(COC(=O)c1ccc2c(c1)OCCO2)Nc1ccc(F)cc1F	4	4	-4	2	15	/
SMILES	SENP7 block	SENP1 inh	SENP6 block	SENP8 block-1	SENP8 block-2	SENP8 conf
CC(=O)c1sc(-c2ccccc2)nc1C	2	0	-10	-4	15	/
Cn1cc(-c2coc3c(C(=O)NCc4cccc(Cl)c4)cccc23)cn1	/	1	/	/	-1	/
CCCn1c(=O)c(C(=O)OCC)c(O)c2cc(Br)ccc21	2	3	5	3	6	/
Cc1c(N=Cc2nc3ccccc3[nH]2)c(=O)n(-c2ccccc2)n1C	1	-1	-5	16	22	/
O=C(c1ccc(NC(=O)C(c2ccccc2)c2ccccc2)cc1)c1ccc(C(=O)O)c(C(=O)O)c1	-14	2	12	5	14	/
CCC(C)NCCOc1ccc(C)cc1[N+](=O)[O-] (stereo not given)	/	1	/	/	40*	22
O=[N+]([O-])c1ccc(/C=N/N=C/c2ccc([N+](=O)[O-])o2)o1	/	-30	/	/	37	/
C[C@H]1CN([C@@H](C)CO)C(=O)c2cc(C3=CCCC3)cnc2O[C@@H]1CN(C)C(=O)c1ccncc1	/	0	/	/	-4	/
Cc1ccc(NC(=O)c2ccccc2)s1	-3	0	3	0	11	/
CC[C@@H]1CC2=C(C(=O)OC(C)(C)O2)[C@H](c2ccc(F)cc2)O1	/	-3	/	/	12	/
Cc1nnc(Sc2cc(NCCCO)c([N+](=O)[O-])c3nonc23)s1	/	-9	/	/	75*	6
COC/C=C/C1=CC2=CC(=O)C(C)(OC(=O)c3cnc4ccccc4n3)C(=O)C2=CN1C1CC1 (stereo not given)	4	-20	20	-4	52*	53*
CC1CN(c2ccc([N+](=O)[O-])c(NCCOc3ccccc3)c2)CC(C)N1 (stereo not given)	1	1	-15	1	38*	6
O=[N+]([O-])c1ccc(/C=[N+](\[O-])CCO)o1	-2	-1	7	5	45*	18
CCOc1ccc(-c2cc(C(=O)NC3CCCCC3)[nH]n2)c(C)c1	/	-1	/	/	14	/
CN(C)c1ccc(N=Cc2nc(-c3ccccc3)oc2O)cc1	32	-21	7	-12	40*	-6
C[C@H](CO)N1C[C@H](C)[C@@H](CN(C)Cc2ccc(Cl)c(Cl)c2)Oc2c(NS(=O)(=O)c3cccs3)cccc2C1=O	6	0	0	-6	-1	/
O=C(NCCCN1CCN(c2ccccc2F)CC1)Nc1ccccc1[N+](=O)[O-]	8	1	9	-9	44*	19
COc1ccc(-c2noc(N(C)CC(=O)Nc3cccc(C(F)(F)F)c3)n2)cc1	-5	0	-21	-8	43*	33
CN(C)c1cc(Nc2cccc(O)c2)c([N+](=O)[O-])c2nonc12	-4	-17	-2	4	45*	36
CCc1nc2c(OCCn3cccc3)cccn2c1N(C)C(=O)C1CC1	/	-6	/	/	-6	/
COC(=O)Cn1c2ccc(OC)cc2c2nc3ccccc3nc21	2	23	4	7	10	/
